Shown are actives, neighbours in structure and some others; about 2.3% of the full set was active somewhere.
TRPC4 inh: inhibitors of mouse TRPC4 channel, primary screen, Fluo4 calcium, HEK293 TRPC4beta/mu-opioid cells. DAMGO-evoked Fluo4 calcium flux; hits give low values. B-score at 10 µM. 300,000 compounds, 0.39% hits. AID 2247, 2010;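 active means B-score over 3 SD under the library average, no early fluorescence shift, positive overall ratio signal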
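Signal: kinetic Fluo4 fluorescence imaging of calcium influx. Material: stable TRPC4beta/mu-opioid receptor HEK293 cells. Probe or stimulus: DAMGO in two steps, submaximal then maximal.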
TRPC6 inhibitor: mouse TRPC6 channel inhibitors, primary screen, cell-based, HEK293, membrane potential dye; AID 2553, 2010; B-score at 10 µM; ACh-evoked depolarization; hits give low values; 310,000 compounds, 1.1% hits;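 active means B-score under library mean minus 3 SD, initial fluorescence not abnormally high, positive integrated signal ratio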;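 further: B-score derived from integrated fluorescence ratio over the kinetic read; more negative B-score means stronger inhibition of depolarization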
TRPC4 PAM: positive allosteric modulators of TRPC4, primary screen, cell-based, mouse TRPC4beta, HEK293 mu-opioid, Fluo-4 calcium; Short transient receptor potential channel 4 (Mus musculus), Q9QUQ5; DAMGO EC20, Fluo-4 Ca2+ flux; hits give high values; B-score at 10 µM; 310,000 compounds, 0.42% hits; AID 2227, 2009;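 active means B-score of calcium response area above 5 SD of library B-scores, with initial fluorescence ratio within 5 SD of library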;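 further: B-score of integrated fluorescence ratio over time as area under calcium response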
TRPC4 act: activators of mouse TRPC4 channel, primary screen, Fluo4 calcium, HEK293 TRPC4beta/mu-opioid cells; Short transient receptor potential channel 4 (Mus musculus), Q9QUQ5; Fluo4 calcium fluorescence; hits give high values; B-score at 10 µM; 310,000 compounds, 0.49% hits;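 active means B-score above 5 SD of library B-scores, and initial fluorescence ratio not above library mean plus 5 SD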;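 further: positive B-score marks a calcium rise read as TRPC4 activation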
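Assay system: HEK293 stable line with TRPC4beta plus mu-opioid receptor. Times: dye 45 min RT, read 110 s. Measured by: kinetic Fluo4 calcium fluorescence. Measure: B score of integrated ratio. Controls: assay buffer as low control, maximal DAMGO as high control.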
TRPC6 act: mouse TRPC6 channel activators, primary screen, cell-based, HEK293, membrane potential dye | 310,000 compounds, 0.13% hits | B-score at 10 µM | Short transient receptor potential channel 6 (Mus musculus), Q61143 | HEK293-TRPC6 membrane potential dye fluorescence; hits give high values;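 active means B-score of the integrated fluorescence ratio above library mean plus 3 SD, and starting fluorescence ratio within library mean plus 5 SD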;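 further: higher score means more depolarization so channel activation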
Active calls of the source: *; i = inactive.

SMILES	TRPC4 inh	TRPC6 inhibitor	TRPC4 PAM	TRPC4 act	TRPC6 act
CCN(c1ccccc1)S(=O)(=O)c1ccc(Cl)c(NC(=O)CN2CCCCCC2)c1	i	i	i	i	18*
Cc1ccccc1C(=O)Nc1cccc(NC(=S)NC(=O)c2cccs2)c1	i	i	i	i	i
Cc1ccc(Nc2c(-c3ccc(C)o3)nc3ncccn23)cc1	i	i	i	i	i
Nc1sc(-c2ccccc2)n[n+]1Cc1cccc2cccnc12	i	i	i	58*	i
OC1OC[C@@H](O)[C@H](O)[C@H]1O (stereo not given in full)	i	i	i	i	i
CN(C)C(=O)Cn1cc(S(=O)(=O)Cc2ccccc2)c2ccccc21	i	i	i	i	i
CCOC(=O)C1=NNC(C(=O)c2ccccc2)C1c1ccc(C)cc1 (stereo not given)	-8*	i	i	i	i
CCN(CC)C(=O)C1CCCN(Cc2cccc(Oc3ccccc3)c2)C1 (stereo not given)	-7*	i	i	i	i
COC(=O)c1ccccc1NC(=O)c1cnn2cccnc12	i	i	54*	i	i
Cc1c(C(=O)N2CCCCC2)c(S(=O)(=O)N2CCc3ccccc32)c(C)n1C	i	i	i	i	i
CCCCn1c(NC(=O)c2ccccc2)nc2ccccc21	-6*	i	52*	i	i
Cc1cc(C)cc(NC(=O)[C@@H](NC(=O)c2ccco2)C(C)C)c1	i	i	i	i	i
CCOC(=O)C1(CCOc2ccccc2)CCN(Cc2ccc(O)c(Cl)c2)CC1	i	i	i	i	i
Cc1ccc(CNc2ncc(-c3ccc4c(c3)OCO4)n2C)cc1	i	i	i	i	i
NC(=O)c1nsc(C(=O)N(Cc2ccco2)C(C(=O)NCc2ccccc2)c2ccc(O)cc2)c1N (stereo not given)	-8*	i	i	i	i
N=c1n(Cc2ccccc2)c2ccccc2n1Cc1ccccc1	i	i	i	i	i
CN1CCCN(Cc2cccc3ccccc23)CC1	i	i	23*	i	i
CNC(=S)NNC(=O)c1cccn(Cc2cccc(Cl)c2)c1=O	i	i	13*	i	i
CCc1cccc(OCC(=O)Nc2ccc(C(=O)O)cc2NC(=O)COc2cccc(CC)c2)c1	-8*	i	i	i	i
Cc1ccc(S(=O)(=O)N2CCN(C(=S)NCC3CCCO3)CC2)cc1 (stereo not given)	i	i	i	i	i
COC(=O)/C=C1\SC(=NC(=O)c2cccc(Cl)c2)NC1=O	-6*	i	i	i	i
C=CCSc1nsc(NC(=O)Nc2ccc(F)cc2)n1	i	i	11*	i	i
CCCn1c(SCC(=O)NC(=O)Nc2ccc(C)cc2C)n[nH]c1=O	i	i	12*	i	i
COc1cc2c3nc4n(c(=O)c3n(CC(=O)NCC3CCCO3)c2cc1OC)CCS4 (stereo not given)	i	i	i	i	i
CN[C@@H]1CC[C@H](c2ccc(Cl)c(Cl)c2)c2ccccc21	i	i	14*	i	i
CCOc1ccccc1CN1CCC(n2nccc2NC(=O)CCc2ccccc2)CC1	-7*	i	i	i	i
CC(=O)c1cccc(NC(=O)CC2Oc3ccc(C)cc3NC2=O)c1 (stereo not given)	i	i	i	i	i
O=C(O)c1[nH]c2ccc([N+](=O)[O-])cc2c1-c1ccccc1	i	i	i	i	i

Source: PubChem (Johns Hopkins Ion Channel Center)
